For one test, the system named is Plasmodium falciparum. Nature of the test: In vitro antimalarial activity against Plasmodium falciparum. It is filed as functional, organism-based. In outline:
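P. falciparum clone D6 (Sierra Leone strain) grown in human O+ erythrocytes, 1% erythrocyte suspension, starting parasitemia about 0.5%. Analogues dissolved in culture medium and filter-sterilized. After 24 h of exposure, [3H]hypoxanthine (1 µCi) was added and its incorporation measured after a further 18-24 h. IC50 is the concentration (µM) inhibiting incorporation by 50%.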

The test system of test [1] is Plasmodium berghei. Put plainly: In vivo antimalarial activity against Plasmodium berghei in mice (Mus musculus) as maximum dose tolerated. It counts as functional. The method in brief:
(§1)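 Peters 4-day suppression test, mice in groups of five, P. berghei given intravenously. DFMO 2% in drinking water for four nights (Mon-Thu), starting about 4-6 h after infection. Analogues given intraperitoneally at 8:30, 12:30 and 16:30 on three consecutive days (Tue-Thu). Dose reported as highest tolerated, highest tested, or giving maximum response. Cures judged as survival beyond 4 months with parasite-free Giemsa blood smears.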

Test [2] relates to Plasmodium berghei. Put plainly: In vivo antimalarial activity against Plasmodium berghei infected mice (Mus musculus) as cures surviving after 4 months. It is filed as functional. In outline:
(§2)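 Standard 4-day suppression test: mice in groups of five infected intravenously with P. berghei; treatment began about 4-6 h after infection. Co-treatment with DFMO as 2% solution in drinking water for four nights, plus analogue given intraperitoneally three times daily (8:30, 12:30, 16:30) on three consecutive days. Cure means survival beyond 4 months with parasite-free Giemsa-stained blood smears on periodic examination.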

Test [3] relates to Plasmodium berghei. Nature of the test: In vivo antimalarial activity against Plasmodium berghei in mice (Mus musculus) as maximum dose tested. It counts as functional. In outline: as §1
The test system of test [4] is Plasmodium berghei. Nature of the test: In vivo antimalarial activity against Plasmodium berghei in mice (Mus musculus) as dose required for Emax. It is filed as functional. The method in brief:
as §1

In test [5] the test system is Plasmodium berghei. Put plainly: In vivo antimalarial activity as increased survival (%max) against Plasmodium berghei in mice (Mus musculus). It counts as functional. In outline:
as §2

In general, IC50 refers to the concentration needed to halve the response being measured. Read a high IC50 as lower potency.

Compound `Cl.Cl.Cl.Cl.Clc1ccc(CNCCCNCCCCCCCCNCCCNCc2ccc(Cl)cc2)cc1` showed an IC50 in the test with Plasmodium falciparum of 0.5 µM. In the test on Plasmodium berghei [1], this compound gave a Dose of 3 mg/kg. Further, the Cured in the test on Plasmodium berghei [2] turned out to be 60%.
As for `c1ccc(NCCCNCCCCCCCNCCCNc2ccccc2)cc1`, the half-maximal inhibitory concentration (IC50) with Plasmodium falciparum is 0.5 µM.
The compound `Cl.Cl.Cl.Cl.c1ccc(CNCCCNCCCCCCNCCCNCc2ccccc2)cc1` came in with an IC50 in the test with Plasmodium falciparum of 5.3 µM. Moreover, the Dose in the test on Plasmodium berghei [3] was 30 mg/kg.
`NCCCNCCCCCCCCNCCCN` registered an IC50 with Plasmodium falciparum of 1800 µM.
`CS(=O)(=O)c1ccc(CNCCCNCCCCCCCNCCCNCc2ccc(S(C)(=O)=O)cc2)cc1`: the midpoint of inhibition in the test with Plasmodium falciparum, the IC50, lay at 86 µM.
Same read-out and setting: the value for `c1cc(CNCCCNCCCCCCCNCCCNCc2ccsc2)cs1` was 3.9 µM; that for `NCCCNCCCCCCCCNCCCNCc1ccccc1` was 64 µM; that for `c1ccc(CNCCCCNCCCCCCCNCCCCNCc2ccccc2)cc1` was 3.2 µM.
In the test with Plasmodium falciparum, `Cl.Cl.Cl.Cl.c1ccc(CNCCCNCCCCCCCCCNCCCNCc2ccccc2)cc1` had an IC50 of 0.7 µM. The Dose in the test with Plasmodium berghei [4] is 10 mg/kg. In addition, the Cured in the test with Plasmodium berghei [2] amounted to 60%.
In the test with Plasmodium falciparum, `Cl.Cl.Cl.Cl.c1ccc(CNCCNCCCCCCCCNCCNCc2ccccc2)cc1` gave an IC50 of 0.3 µM. The Max increase in the test on Plasmodium berghei [5] turned out to be 45%. The compound also returned a Dose in the test on Plasmodium berghei [3] of 30 mg/kg.
In the test with Plasmodium falciparum, `CC(N)CCNCCCCCCCNCCC(C)N` (stereo unspecified) showed an IC50 of more than 20 µM.
`c1ccc(CNCCNCCCCCCCNCCNCc2ccccc2)cc1`: the midpoint of inhibition with Plasmodium falciparum, the IC50, lay at 1.4 µM.
Take `COc1ccc(CNCCCNCCCCCCCNCCCNCc2ccc(OC)cc2)cc1`: in the test on Plasmodium falciparum, the half-inhibitory concentration (IC50) was determined as 2.5 µM. This IC50 is about 1.8-fold higher than that of the compound before.
The same measure, in the same setting: the figure for `c1ccc(CNCCNCCCCCCNCCNCc2ccccc2)cc1` is 4.5 µM; for `COc1ccc(CNCCCNCCCCCCCCNCCCNCc2ccc(OC)cc2)cc1` it is 1.3 µM; for `c1ccc(CCNCCCNCCCCCCCNCCCNCCc2ccccc2)cc1` it is 1.9 µM.
The compound `Cl.Cl.Cl.Cl.c1ccc(CNCCCNCCCCCCCNCCCNCc2ccccc2)cc1` registered an IC50 with Plasmodium falciparum of 3 µM. In the test with Plasmodium berghei [4], the Dose is 15 mg/kg. Besides, the Cured in the test on Plasmodium berghei [2] was 100%.
`Cl.Cl.Cl.Cl.c1ccc(CNCCCNCCCCCNCCCNCc2ccccc2)cc1` returned a half-inhibitory concentration (IC50) with Plasmodium falciparum of 6.7 µM. In the test with Plasmodium berghei [5], the Max increase was found to be 30%. The compound further showed a Dose in the test with Plasmodium berghei [3] of 30 mg/kg.
For `Clc1ccc(CNCCCNCCCCCCCNCCCNCc2ccc(Cl)cc2)cc1`, the IC50 in the test on Plasmodium falciparum was determined as 1.4 µM.
In the case of `Oc1ccc(CNCCCNCCCCCCCCNCCCNCc2ccc(O)cc2)cc1`, in the test on Plasmodium falciparum, the half-maximal inhibitory concentration (IC50) worked out at 5.7 µM.
In the test with Plasmodium falciparum, `C(CCCNCCCNCC1CCCCC1)CCCNCCCNCC1CCCCC1` came in with an IC50 of 1.8 µM.
On the same count and under the same terms, the value for `CCCCNCCCNCCCCCCCCNCCCNCCCC` was 30 µM.
In the test with Plasmodium falciparum, `c1ccc2c(CNCCCNCCCCCCCCNCCCNCc3cccc4ccccc34)cccc2c1` came in with an IC50 of 0.34 µM.
`CC(NCCCNCCCCCCCNCCCNC(C)c1ccccc1)c1ccccc1` (stereo unspecified) came in with a half-maximal inhibitory concentration (IC50) in the test on Plasmodium falciparum of 4.8 µM.
`CS(=O)(=O)c1ccc(CNCCCNCCCCCCCCNCCCNCc2ccc(S(C)(=O)=O)cc2)cc1` came in with a half-inhibitory concentration (IC50) in the test on Plasmodium falciparum of 20 µM.
Compound `CCc1ccc(CNCCCNCCCCCCCNCCCNCc2ccc(CC)cc2)cc1.Cl.Cl.Cl.Cl` gave a concentration for half-maximal inhibition (IC50) in the test on Plasmodium falciparum of 1.8 µM. Moreover, the Dose in the test with Plasmodium berghei [3] was 30 mg/kg.
`CCc1ccc(CNCCCNCCCCCCCCNCCCNCc2ccc(CC)cc2)cc1` returned a half-maximal inhibitory concentration (IC50) in the test with Plasmodium falciparum of 1.4 µM.
Compound `c1csc(CNCCCNCCCCCCCNCCCNCc2cccs2)c1` had a half-inhibitory concentration (IC50) in the test on Plasmodium falciparum of 4.5 µM.
Same read-out and setting: the value for `c1ccc(CNCCCCNCCCCCCCCNCCCCNCc2ccccc2)cc1` was 5.3 µM.
The compound `Cl.Cl.Cl.Cl.c1ccc(CNCCCNCCCCNCCCNCc2ccccc2)cc1` gave a 50% inhibitory concentration (IC50) with Plasmodium falciparum of 14 µM. In the test with Plasmodium berghei [5], this compound gave a Max increase of 30%. Also, the Dose in the test with Plasmodium berghei [3] was determined as 30 mg/kg.
In turn, `NCCCNCCCCCCCNCCCNCc1ccccc1` registered an IC50 in the test with Plasmodium falciparum of 330 µM.
Turning to `CSc1ccc(CNCCCNCCCCCCCNCCCNCc2ccc(SC)cc2)cc1`, half-maximal inhibition in the test on Plasmodium falciparum (IC50) required 3 µM.
Regarding `c1ccc(CNCCNCCCCCCCCCCNCCNCc2ccccc2)cc1`, half-maximal inhibition in the test with Plasmodium falciparum (IC50) required 0.3 µM.
The compound `CC(CCNCCCCCCCNCCC(C)NCc1ccccc1)NCc1ccccc1.Cl.Cl.Cl.Cl` (stereo unspecified) gave an IC50 in the test with Plasmodium falciparum of 2.6 µM. Besides, the Dose in the test with Plasmodium berghei [3] came to 100 mg/kg.
Turning to `CSc1ccc(CNCCCNCCCCCCCCNCCCNCc2ccc(SC)cc2)cc1`, the half-maximal inhibitory concentration (IC50) in the test on Plasmodium falciparum amounted to 0.6 µM.
Regarding `Cl.Cl.Cl.Cl.c1ccc(CNCCCNCCCCCCCCNCCCNCc2ccccc2)cc1`, the IC50 in the test with Plasmodium falciparum was determined as 0.8 µM. Besides, the Dose in the test with Plasmodium berghei [4] is 10 mg/kg. The Cured in the test with Plasmodium berghei [2] is recorded as 80%.
In the case of `Cl.Cl.Cl.Cl.c1ccc(CNCCCNCCCCCCCCCCNCCCNCc2ccccc2)cc1`, the concentration for half-maximal inhibition (IC50) in the test with Plasmodium falciparum came out at 0.5 µM. The compound also yielded a Dose in the test with Plasmodium berghei [1] of 3 mg/kg. The compound also came in with a Cured with Plasmodium berghei [2] of 40%.
On to `NCCCNCCCCCCCNCCCN`, for which, in the test with Plasmodium falciparum, the IC50 came to 4300 µM.
For `c1ccc(CCCNCCCNCCCCCCCNCCCNCCCc2ccccc2)cc1`, in the test on Plasmodium falciparum, half-maximal inhibition (IC50) required 0.3 µM.
Regarding `Cl.Cl.Cl.Cl.c1ccc(CNCCCNCCCCCCCCCCCCNCCCNCc2ccccc2)cc1`, in the test on Plasmodium falciparum, the IC50 stood at 0.2 µM. Moreover, in the test on Plasmodium berghei [1], the Dose came out at 10 mg/kg.
`Oc1ccc(CNCCCNCCCCCCCNCCCNCc2ccc(O)cc2)cc1` had a half-maximal inhibitory concentration (IC50) in the test on Plasmodium falciparum of 27 µM.

The values above are taken from ChEMBL document CHEMBL1125840, “Antimalarial polyamine analogues” (J Med Chem, 1991).
